In ChEMBL document CHEMBL1944538, “Synthetic peptides derived from the sequence of a lasso peptide microcin J25 show antibacterial activity” (Bioorg Med Chem, 2012):
Values after ≈ are worked out from the molar mass of the structure shown. Active and inactive are the calls of the source. The rule behind the calls is not given here. Positions of bridges follow the written chain, without caps; N, C: chain ends. Residues, ends and D or L forms follow the SMILES beside them.

How the values were obtained:
[1] = system: Salmonella enterica subsp. enterica serovar Newport; assay: Inhibition of oxygen consumption in Salmonella newport clinical isolate at 25 uM after 35 mins by Gilson Clarke oxygraph analysis; assay type: functional
In short: (§1)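 Cells were held 35 min at 37 °C with peptide at the stated concentration. Respiration rate over the next 5 min was measured polarographically with a Clark electrode oxygraph at 37 °C. Results are percent of a peptide-free control; three independent experiments, mean ± SD.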

[2] = Stability of the compound at 200 uM after overnight incubation by spot on lawn method in the presence of chymotrypsin; assay type: ADME
[3] = Stability of the compound at 150 uM after 30 mins by RP-HPLC analysis in the presence of pepsin; assay type: ADME; conditions: 0.5 h
In short: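 Peptide (150 µM) was incubated at 37 °C with pepsin (4% w/w) in 0.1 N HCl. Aliquots taken at 0 and 30 min were quenched into 0.1 N NaOH/70% methanol and centrifuged. Supernatant was analysed by C18 RP-HPLC (15–50% isopropanol/water, 0.05% TFA, 35 min, UV 220 nm). Fragments were identified by MALDI-TOF.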

[4] = Bactericidal activity against Salmonella choleraesuis ATCC 10708 after 24 hrs; assay type: functional, Salmonella enterica subsp. enterica serovar Choleraesuis; conditions: Salmonella enterica, ATCC 10708, 24 h
In short: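 MBC: 10 μL from each clear well of the 24 h, 37 °C LB broth MIC plate spread on LB agar, incubated 24 h at 37 °C; MBC = lowest concentration with no growth on the plate.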

Salmonella enteritidis [5] = assay: Bactericidal activity against Salmonella enteritidis ATCC P76 after 24 hrs by liquid growth inhibition assay; assay type: functional, Salmonella enterica subsp. enterica serovar Enteritidis; conditions: Salmonella enterica, ATCC P76, 24 h
Salmonella typhimurium [6] = assay: Bactericidal activity against Salmonella Typhimurium ATCC 13311 after 24 hrs; assay type: functional, Salmonella enterica subsp. enterica serovar Typhimurium; conditions: Salmonella enterica, ATCC 13311, 24 h
In short: (§2)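 For MBC, 10 µL from each clear well of the 24 h, 37 °C LB broth-dilution plate was spread on LB agar and incubated 24 h at 37 °C. MBC was the lowest concentration giving no growth on agar.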

[7] = Bactericidal activity against Salmonella newport clinical isolate after 24 hrs; assay type: functional, Salmonella enterica subsp. enterica serovar Newport; conditions: Salmonella enterica; in short: as §2
Enterococcus faecalis = assay: Antibacterial activity against Enterococcus faecalis ATCC 19433; assay type: functional, organism-based
Staphylococcus aureus = assay: Antibacterial activity against Staphylococcus aureus ATCC 6538; assay type: functional, organism-based
Escherichia coli [8] = assay: Antibacterial activity against Escherichia coli MC4100 up to 250 uM after 24 hrs by liquid growth inhibition assay; assay type: functional, organism-based
In short: (§3)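 Liquid broth microdilution in LB. Peptide stocks were made in 20% methanol/water (1 or 2.5 mM), then serially doubled in water to final 0.01–100 or 0.5–250 µM. Inoculum was diluted to OD620 0.02–0.05. Plates ran 24 h at 37 °C and were read at OD620. MIC was the lowest concentration giving 100% growth inhibition (0.05 AU). Triplicate wells, three repeat experiments.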

Escherichia coli [9] = assay: Antibacterial activity against Escherichia coli DH5alpha up to 250 uM after 24 hrs by liquid growth inhibition assay; assay type: functional, organism-based; conditions: DH5[alpha]; in short: as §3
[10] = Antibacterial activity against Salmonella choleraesuis ATCC 10708 after 24 hrs by liquid growth inhibition assay; assay type: functional, Salmonella enterica subsp. enterica serovar Choleraesuis; conditions: Salmonella enterica, ATCC 10708, 24 h
Salmonella paratyphi [11] = assay: Antibacterial activity against Salmonella paratyphi up to 250 uM after 24 hrs by liquid growth inhibition assay; assay type: functional, organism-based; conditions: Salmonella enterica subsp. enterica serovar Paratyphi A
[12] = system: Salmonella enterica subsp. enterica serovar Montevideo; assay: Antibacterial activity against Salmonella montevideo 20 up to 250 uM after 24 hrs by liquid growth inhibition assay; assay type: functional; in short: as §3
[13] = Antibacterial activity against Salmonella heidelberg ATCC 8326 after 24 hrs by liquid growth inhibition assay; assay type: functional, Salmonella enterica subsp. enterica serovar Heidelberg; conditions: Salmonella enterica, ATCC 8326, 24 h; in short: as §3
Salmonella typhimurium [14] = assay: Antibacterial activity against Salmonella Typhimurium ATCC 13311 after 24 hrs by liquid growth inhibition assay; assay type: functional, Salmonella enterica subsp. enterica serovar Typhimurium; conditions: Salmonella enterica, ATCC 13311, 24 h; in short: as §3
Salmonella typhimurium [15] = assay: Antibacterial activity against Salmonella Typhimurium AFLB 25 after 24 hrs by liquid growth inhibition assay; assay type: functional, Salmonella enterica subsp. enterica serovar Typhimurium; conditions: Salmonella enterica, AFLB 25, 24 h; in short: as §3
Salmonella enteritidis [16] = assay: Antibacterial activity against Salmonella enteritidis AFLB 81 up to 250 uM after 24 hrs by liquid growth inhibition assay; assay type: functional, organism-based; conditions: Salmonella enterica subsp. enterica serovar Enteritidis; in short: as §3
Salmonella enteritidis [17] = assay: Antibacterial activity against Salmonella enteritidis AFLB 41 up to 250 uM after 24 hrs by liquid growth inhibition assay; assay type: functional, organism-based; conditions: Salmonella enterica subsp. enterica serovar Enteritidis; in short: as §3
Salmonella enteritidis [18] = assay: Antibacterial activity against Salmonella enteritidis AFLB 11 up to 250 uM after 24 hrs by liquid growth inhibition assay; assay type: functional, organism-based; conditions: Salmonella enterica subsp. enterica serovar Enteritidis; in short: as §3
Salmonella enteritidis [19] = assay: Antibacterial activity against Salmonella enteritidis ATCC 13076 up to 250 uM after 24 hrs by liquid growth inhibition assay; assay type: functional, organism-based; conditions: Salmonella enterica subsp. enterica serovar Enteritidis; in short: as §3
Salmonella enteritidis [20] = assay: Antibacterial activity against Salmonella enteritidis PT8 after 24 hrs by liquid growth inhibition assay; assay type: functional, Salmonella enterica subsp. enterica serovar Enteritidis; conditions: Salmonella enterica, PT8, 24 h; in short: as §3
[21] = Antibacterial activity against Salmonella newport clinical isolate after 24 hrs by liquid growth inhibition assay; assay type: functional, Salmonella enterica subsp. enterica serovar Newport; conditions: Salmonella enterica; in short: as §3
[22] = Cytotoxicity against human MDA-MB-435 cells assessed as cell viability at 0.3 to 100 uM after 24 hrs by MTT assay; assay type: cell-based; conditions: read-out: Activity
In short: (§4)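 MTT assay. MDA-MB-435 cells were kept in RPMI 1640 and MCF7 cells in DMEM, both with 10% FBS, penicillin and streptomycin, at 37 °C and 5% CO2. Cells were seeded at 1×10^4/well and grown 24 h. Samples came from 1 mM stocks in 10% DMSO/water, twofold diluted to 0.3125–100 µM, and applied for 24 h. MTT (5 mg/mL) was added for 3.5 h, then DMSO solubilization and A570. Viability is relative to untreated cells; triplicate, mean.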

[23] = Cytotoxicity against human MCF7 cells assessed as cell viability at 0.3 to 100 uM after 24 hrs by MTT assay; assay type: cell-based; conditions: read-out: Activity; in short: as §4
[24] = Thermostability in boiling water after 3 hrs; assay type: physicochemical; conditions: buffer
[25] = system: Salmonella enterica subsp. enterica serovar Newport; assay: Inhibition of oxygen consumption in Salmonella newport clinical isolate at 0.25 uM after 35 mins by Gilson Clarke oxygraph analysis; assay type: functional; in short: as §1
Escherichia coli [26] = assay: Antibacterial activity against Escherichia coli MC4100 after 24 hrs by liquid growth inhibition assay; assay type: functional; conditions: MC4100, 24 h; in short: as §3
Escherichia coli [27] = assay: Antibacterial activity against Escherichia coli DH5alpha after 24 hrs by liquid growth inhibition assay; assay type: functional; conditions: DH5[alpha]; in short: as §3
Salmonella paratyphi [28] = assay: Antibacterial activity against Salmonella paratyphi after 24 hrs by liquid growth inhibition assay; assay type: functional, Salmonella enterica subsp. enterica serovar Paratyphi A; conditions: Salmonella enterica
[29] = system: Salmonella enterica subsp. enterica serovar Heidelberg; assay: Antibacterial activity against Salmonella heidelberg ATCC 8326 up to 250 uM after 24 hrs by liquid growth inhibition assay; assay type: functional; in short: as §3
Salmonella typhimurium [30] = assay: Antibacterial activity against Salmonella Typhimurium ATCC 13311 up to 250 uM after 24 hrs by liquid growth inhibition assay; assay type: functional, organism-based; conditions: Salmonella enterica subsp. enterica serovar Typhimurium; in short: as §3
Salmonella enteritidis [31] = assay: Antibacterial activity against Salmonella enteritidis AFLB 81 after 24 hrs by liquid growth inhibition assay; assay type: functional, Salmonella enterica subsp. enterica serovar Enteritidis; conditions: Salmonella enterica, AFLB 81, 24 h; in short: as §3
Salmonella enteritidis [32] = assay: Antibacterial activity against Salmonella enteritidis AFLB 41 after 24 hrs by liquid growth inhibition assay; assay type: functional, Salmonella enterica subsp. enterica serovar Enteritidis; conditions: Salmonella enterica, AFLB 41, 24 h; in short: as §3
Salmonella enteritidis [33] = assay: Antibacterial activity against Salmonella enteritidis AFLB 11 after 24 hrs by liquid growth inhibition assay; assay type: functional, Salmonella enterica subsp. enterica serovar Enteritidis; conditions: Salmonella enterica, AFLB 11, 24 h; in short: as §3
Salmonella enteritidis [34] = assay: Antibacterial activity against Salmonella enteritidis ATCC 13076 after 24 hrs by liquid growth inhibition assay; assay type: functional, Salmonella enterica subsp. enterica serovar Enteritidis; conditions: Salmonella enterica, ATCC 13076, 24 h; in short: as §3
[35] = Cytotoxicity against human MDA-MB-435 cells assessed as cell viability up to 100 uM after 24 hrs by MTT assay; assay type: cell-based; conditions: read-out: Activity; in short: as §4
[36] = Cytotoxicity against human MCF7 cells assessed as cell viability up to 100 uM after 24 hrs by MTT assay; assay type: cell-based; conditions: read-out: Activity; in short: as §4
[37] = Cytotoxicity against human MDA-MB-435 cells assessed as cell viability at 3 uM after 24 hrs by MTT assay; assay type: cell-based; conditions: read-out: Activity
[38] = Cytotoxicity against human MCF7 cells assessed as cell viability at 3 uM after 24 hrs by MTT assay; assay type: cell-based; conditions: read-out: Activity

CC[C@H](C)[C@@H]1NC(=O)CNC(=O)[C@H](C(C)C)NC(=O)[C@H](Cc2ccccc2)NC(=O)[C@H](Cc2ccc(O)cc2)NC(=O)[C@@H]2CCC(=O)NCC(=O)NCC(=O)N[C@@H](C)C(=O)N[C@@H](CSSC[C@@H](C(=O)O)NC(=O)[C@H](Cc3ccccc3)NC(=O)[C@H](CO)NC(=O)[C@H]([C@@H](C)CC)NC(=O)[C@@H]3CCCN3C(=O)[C@H]([C@@H](C)O)NC(=O)CNC1=O)C(=O)N[C@@H](Cc1cnc[nH]1)C(=O)N[C@@H](C(C)C)C(=O)N1CCC[C@H]1C(=O)N2 (GGACHVPEYFVGIGTPISFC-OH; disulfide 4-20; lactam N-8)
inhibition [1]: Active | Stability [2]: Unstable | Stability [3]: Unstable | MBC [4]: 125 µM (≈ 254 µg/mL) | MBC (Salmonella enteritidis [5]): 125 µM (≈ 254 µg/mL) | MBC (Salmonella typhimurium [6]): 125 µM (≈ 254 µg/mL) | MBC [7]: 31.2 µM (≈ 63.6 µg/mL) | Activity (Enterococcus faecalis): inactive | Activity (Staphylococcus aureus): inactive | Activity (Escherichia coli [8]): inactive | Activity (Escherichia coli [9]): inactive | MIC [10]: 90 µM (≈ 183 µg/mL) | Activity (Salmonella paratyphi [11]): inactive | Activity [12]: inactive | MIC [13]: 83 µM (≈ 169 µg/mL) | MIC (Salmonella typhimurium [14]): 75 µM (≈ 153 µg/mL) | MIC (Salmonella typhimurium [15]): 85 µM (≈ 173 µg/mL) | Activity (Salmonella enteritidis [16]): inactive | Activity (Salmonella enteritidis [17]): inactive | Activity (Salmonella enteritidis [18]): inactive | Activity (Salmonella enteritidis [19]): inactive | MIC (Salmonella enteritidis [20]): 80 µM (≈ 163 µg/mL) | MIC [21]: 25 µM (≈ 50.9 µg/mL) | viability at 24 h, up to 100 µM [22]: > 90% | viability at 24 h, up to 100 µM [23]: > 90% | Stability [24]: Stable

CC[C@H](C)[C@H](NC(=O)CNC(=O)[C@@H](NC(=O)[C@H](Cc1ccccc1)NC(=O)[C@H](Cc1ccc(O)cc1)NC(=O)[C@@H]1CCC(=O)NCC(=O)NCC(=O)N[C@@H](C)C(=O)NCC(=O)N[C@@H](Cc2cnc[nH]2)C(=O)N[C@@H](C(C)C)C(=O)N2CCC[C@H]2C(=O)N1)C(C)C)C(=O)NCC(=O)N[C@H](C(=O)N1CCC[C@H]1C(=O)N[C@H](C(=O)N[C@@H](CO)C(=O)N[C@@H](Cc1ccccc1)C(=O)N[C@@H](Cc1ccc(O)cc1)C(=O)NCC(=O)O)[C@@H](C)CC)[C@@H](C)O [MICROCIN J25] (GGAGHVPEYFVGIGTPISFYG-OH; lactam N-8)
inhibition [25]: Active | MIC (Escherichia coli [26]): 5 µM (≈ 10.5 µg/mL) | MIC (Escherichia coli [27]): 5 µM (≈ 10.5 µg/mL) | MIC [10]: 1.5 µM (≈ 3.16 µg/mL) | MIC (Salmonella paratyphi [28]): 1.5 µM (≈ 3.16 µg/mL) | Activity [12]: inactive | Activity [29]: inactive | Activity (Salmonella typhimurium [30]): inactive | MIC (Salmonella typhimurium [15]): 2.8 µM (≈ 5.9 µg/mL) | MIC (Salmonella enteritidis [31]): 1.7 µM (≈ 3.58 µg/mL) | MIC (Salmonella enteritidis [32]): 1.6 µM (≈ 3.37 µg/mL) | MIC (Salmonella enteritidis [33]): 2 µM (≈ 4.21 µg/mL) | MIC (Salmonella enteritidis [34]): 1.8 µM (≈ 3.79 µg/mL) | MIC (Salmonella enteritidis [20]): 1.5 µM (≈ 3.16 µg/mL) | MIC [21]: 0.5 µM (≈ 1.05 µg/mL) | viability at 24 h [35]: > 80% | viability at 24 h [36]: > 80%

COc1cccc2c1C(=O)c1c(O)c3c(c(O)c1C2=O)C[C@@](O)(C(=O)CO)C[C@@H]3O[C@H]1C[C@H](N)[C@H](O)[C@H](C)O1 [DOXORUBICIN]
viability at 24 h, 3 µM [37]: 20% | viability at 24 h, 3 µM [38]: 20%
